Test results as given in ChEMBL document CHEMBL4184143 (J Med Chem, 2017).

How the values were obtained:
[1] = molecular target: T1, Bromodomain-containing protein 2 (Homo sapiens, UniProt P25440); test: Binding affinity to human partial length BRD2 bromodomain 2 isoform 1 (349 to 460 residues) expressed in bacterial expression system by BROMOscan assay
[2] = molecular target: Bromodomain-containing protein 3 (Homo sapiens, UniProt Q15059); test: Binding affinity to human partial length BRD3 bromodomain 1/2 (P24 to P416 residues) expressed in bacterial expression system by BROMOscan assay
Mus musculus [3] = test: Toxicity in SCID mouse implanted with human MV-411 cells assessed as weight loss at 50 mg/kg, po qd measured 2 to 3 times weekly during treatment and weekly post dose; format: organism-based; conditions: in vivo
In short: (§1)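 At ~100 mm3, mice were randomized to treatment or vehicle control. Tumors were measured by electronic calipers. Animals were checked daily for signs of toxicity and weighed 2–3 times weekly on treatment, then at least weekly afterwards.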

[4] = Half life in SCID mouse at 25 mg/kg, po by LC/MS method; format: ADME, organism-based; conditions: in vivo
CREB-binding protein = CREB-binding protein (Homo sapiens, UniProt Q92793); test: Binding affinity to human partial length CREBBP (R1081 to G1197 residues) expressed in bacterial expression system by BROMOscan assay
Chain of CREB-binding protein (Q92793 whole entry, the tested form may be a part): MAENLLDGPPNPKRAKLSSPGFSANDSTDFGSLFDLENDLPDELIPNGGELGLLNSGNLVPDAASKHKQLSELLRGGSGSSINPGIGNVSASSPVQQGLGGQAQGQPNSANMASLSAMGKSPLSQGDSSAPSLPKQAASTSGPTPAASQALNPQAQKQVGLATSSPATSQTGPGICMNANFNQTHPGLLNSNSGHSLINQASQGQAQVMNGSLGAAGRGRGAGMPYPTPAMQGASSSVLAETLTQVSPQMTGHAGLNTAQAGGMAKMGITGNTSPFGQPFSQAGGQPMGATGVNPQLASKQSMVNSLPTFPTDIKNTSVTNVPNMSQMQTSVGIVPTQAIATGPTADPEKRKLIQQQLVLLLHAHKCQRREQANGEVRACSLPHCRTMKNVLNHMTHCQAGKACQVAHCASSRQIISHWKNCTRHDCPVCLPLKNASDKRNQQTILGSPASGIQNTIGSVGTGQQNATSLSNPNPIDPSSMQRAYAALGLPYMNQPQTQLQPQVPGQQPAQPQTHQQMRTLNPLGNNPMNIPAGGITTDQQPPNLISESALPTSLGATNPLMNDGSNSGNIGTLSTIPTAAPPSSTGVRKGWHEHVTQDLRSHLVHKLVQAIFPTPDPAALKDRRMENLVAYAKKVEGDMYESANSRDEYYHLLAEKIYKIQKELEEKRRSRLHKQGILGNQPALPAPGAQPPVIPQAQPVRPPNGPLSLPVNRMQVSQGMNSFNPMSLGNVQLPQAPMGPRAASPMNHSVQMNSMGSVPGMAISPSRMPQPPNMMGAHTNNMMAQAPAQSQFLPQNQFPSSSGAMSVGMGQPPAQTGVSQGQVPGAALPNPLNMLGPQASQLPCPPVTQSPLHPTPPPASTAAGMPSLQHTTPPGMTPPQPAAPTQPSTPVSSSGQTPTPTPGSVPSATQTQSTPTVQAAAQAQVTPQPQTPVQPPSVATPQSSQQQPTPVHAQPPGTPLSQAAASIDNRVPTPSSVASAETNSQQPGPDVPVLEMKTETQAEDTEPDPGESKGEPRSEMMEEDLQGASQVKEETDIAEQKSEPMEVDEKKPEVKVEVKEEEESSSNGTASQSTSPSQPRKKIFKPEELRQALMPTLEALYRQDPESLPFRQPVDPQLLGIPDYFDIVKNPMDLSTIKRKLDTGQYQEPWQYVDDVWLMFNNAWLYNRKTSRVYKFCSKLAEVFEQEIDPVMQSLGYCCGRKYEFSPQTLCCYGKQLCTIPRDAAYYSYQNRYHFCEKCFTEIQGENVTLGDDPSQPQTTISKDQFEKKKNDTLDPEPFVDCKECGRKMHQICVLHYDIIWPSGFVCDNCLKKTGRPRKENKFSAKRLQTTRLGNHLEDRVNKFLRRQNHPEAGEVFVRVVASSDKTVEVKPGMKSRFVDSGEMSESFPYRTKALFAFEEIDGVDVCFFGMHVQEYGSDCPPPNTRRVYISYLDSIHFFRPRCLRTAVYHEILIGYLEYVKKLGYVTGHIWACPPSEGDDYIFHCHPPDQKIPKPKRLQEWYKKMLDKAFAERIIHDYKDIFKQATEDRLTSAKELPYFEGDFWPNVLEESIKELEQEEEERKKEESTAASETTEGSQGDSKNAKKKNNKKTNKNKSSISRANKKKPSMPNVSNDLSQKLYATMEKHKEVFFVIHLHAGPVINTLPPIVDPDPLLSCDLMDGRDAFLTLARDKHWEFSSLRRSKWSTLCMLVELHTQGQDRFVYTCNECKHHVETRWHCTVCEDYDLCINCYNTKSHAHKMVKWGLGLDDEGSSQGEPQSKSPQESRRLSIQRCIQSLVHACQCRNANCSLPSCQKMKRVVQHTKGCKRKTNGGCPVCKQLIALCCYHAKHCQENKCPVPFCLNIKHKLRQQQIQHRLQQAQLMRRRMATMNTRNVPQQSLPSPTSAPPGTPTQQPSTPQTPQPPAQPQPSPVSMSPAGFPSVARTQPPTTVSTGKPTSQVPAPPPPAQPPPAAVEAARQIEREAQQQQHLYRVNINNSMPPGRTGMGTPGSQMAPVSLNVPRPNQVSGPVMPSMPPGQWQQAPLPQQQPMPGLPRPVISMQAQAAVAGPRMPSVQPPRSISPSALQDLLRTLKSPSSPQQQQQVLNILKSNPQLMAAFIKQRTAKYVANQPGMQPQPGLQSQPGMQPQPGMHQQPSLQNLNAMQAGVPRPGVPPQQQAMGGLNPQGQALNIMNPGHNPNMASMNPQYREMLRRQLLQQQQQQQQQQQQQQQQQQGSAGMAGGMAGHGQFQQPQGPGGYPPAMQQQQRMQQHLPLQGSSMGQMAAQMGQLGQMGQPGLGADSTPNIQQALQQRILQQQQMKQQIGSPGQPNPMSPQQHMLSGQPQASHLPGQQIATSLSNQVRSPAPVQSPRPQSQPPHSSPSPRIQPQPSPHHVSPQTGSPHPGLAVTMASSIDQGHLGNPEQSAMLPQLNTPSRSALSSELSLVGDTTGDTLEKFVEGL

[5] = Half life in Sprague-Dawley rat at 25 mg/kg, po by LC/MS method; format: ADME, organism-based; conditions: in vivo
In short: (§2)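 Sprague Dawley rats were dosed iv at 5 mg/kg or orally at 25 mg/kg, with compound dissolved in 20% (v/v) PCP/70% (v/v) PBS vehicle. Blood was drawn by catheter at 0, 5, 15, 30 min and 1, 2, 4, 6, 8, 24 h and spun to plasma, which was stored at −80 °C. Plasma drug was quantified by a validated LC–MS/MS method, and parameters were derived noncompartmentally.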

MV4-11 [6] = test: Inhibition of BET bromodomain in human MV4-11 cells assessed as downregulation of c-myc level after 1 hr by Western blot method; format: cell-based
In short: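 MV4;11 cells were treated with a range of compound concentrations for 1 h and lysed in RIPA buffer with protease inhibitors. Lysates were run on 4–20% SDS-PAGE, transferred to PVDF and probed for c-Myc with a specific antibody.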

[7] = Aqueous solubility of the compound in 5% DMSO/10% cremophor/85% saline; format: physicochemical; conditions: buffer
[8] = Cmax in Sprague-Dawley rat at 25 mg/kg, po by LC/MS method; format: ADME, organism-based; parameters: dose 25 mg/kg, route oral; conditions: in vivo; in short: as §2
[9] = Half life in CD1 mouse liver microsomes at 1 uM by LC/MS method; format: ADME, microsome
[10] = AUC (0 to t) in Sprague-Dawley rat at 5 mg/kg, iv by LC/MS method; format: ADME, organism-based; conditions: in vivo; in short: as §2
[11] = Half life in Sprague-Dawley rat liver microsomes at 1 uM by LC/MS method; format: ADME, microsome
MV4-11 [12] = test: Antitumor activity against human MV4-11 cells xenografted in SCID mouse assessed as tumor growth inhibition at 50 mg/kg, po qd measured 2 to 3 times weekly during treatment and once weekly post dose; format: functional; conditions: MV4-11, po, read-out: TGI; in short: as §1
Mus musculus [13] = test: Volume of distribution at steady state in SCID mouse at 5 mg/kg, iv by LC/MS method; format: ADME, organism-based; conditions: in vivo
Mus musculus [14] = test: Clearance in SCID mouse at 5 mg/kg, iv by LC/MS method; format: ADME, organism-based; conditions: in vivo
[15] = molecular target: Bromodomain-containing protein 9 (Homo sapiens, UniProt Q9H8M2); test: Binding affinity to human partial length BRD9 (R130 to V259 residues) expressed in bacterial expression system by BROMOscan assay
MV4-11 [16] = test: Induction of apoptosis in human MV4-11 cells assessed as upregulation of cleaved PARP protein level after 24 hrs by Western blot method; format: functional, cell-based
In short: (§3)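 MV4;11 cells were exposed to compound for 24 h and lysed in RIPA buffer with protease inhibitors. Lysates were separated on 4–20% SDS-PAGE, blotted to PVDF and probed for PARP, cleaved PARP and p21, with β-actin as loading control.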

[17] = molecular target: SWI/SNF-related matrix-associated actin-dependent regulator of chromatin subfamily A member 4 (Homo sapiens, UniProt P51532); test: Binding affinity to human partial length SMARCA4 (A1448 to S1575 residues) expressed in bacterial expression system by BROMOscan assay
[18] = molecular target: Bromodomain adjacent to zinc finger domain protein 2A (Homo sapiens, UniProt Q9UIF9); test: Binding affinity to human partial length BAZ2A (M1792 to L1905 residues) expressed in bacterial expression system by BROMOscan assay
Chain of Bromodomain adjacent to zinc finger domain protein 2A (Q9UIF9 whole entry, the tested form may be a part): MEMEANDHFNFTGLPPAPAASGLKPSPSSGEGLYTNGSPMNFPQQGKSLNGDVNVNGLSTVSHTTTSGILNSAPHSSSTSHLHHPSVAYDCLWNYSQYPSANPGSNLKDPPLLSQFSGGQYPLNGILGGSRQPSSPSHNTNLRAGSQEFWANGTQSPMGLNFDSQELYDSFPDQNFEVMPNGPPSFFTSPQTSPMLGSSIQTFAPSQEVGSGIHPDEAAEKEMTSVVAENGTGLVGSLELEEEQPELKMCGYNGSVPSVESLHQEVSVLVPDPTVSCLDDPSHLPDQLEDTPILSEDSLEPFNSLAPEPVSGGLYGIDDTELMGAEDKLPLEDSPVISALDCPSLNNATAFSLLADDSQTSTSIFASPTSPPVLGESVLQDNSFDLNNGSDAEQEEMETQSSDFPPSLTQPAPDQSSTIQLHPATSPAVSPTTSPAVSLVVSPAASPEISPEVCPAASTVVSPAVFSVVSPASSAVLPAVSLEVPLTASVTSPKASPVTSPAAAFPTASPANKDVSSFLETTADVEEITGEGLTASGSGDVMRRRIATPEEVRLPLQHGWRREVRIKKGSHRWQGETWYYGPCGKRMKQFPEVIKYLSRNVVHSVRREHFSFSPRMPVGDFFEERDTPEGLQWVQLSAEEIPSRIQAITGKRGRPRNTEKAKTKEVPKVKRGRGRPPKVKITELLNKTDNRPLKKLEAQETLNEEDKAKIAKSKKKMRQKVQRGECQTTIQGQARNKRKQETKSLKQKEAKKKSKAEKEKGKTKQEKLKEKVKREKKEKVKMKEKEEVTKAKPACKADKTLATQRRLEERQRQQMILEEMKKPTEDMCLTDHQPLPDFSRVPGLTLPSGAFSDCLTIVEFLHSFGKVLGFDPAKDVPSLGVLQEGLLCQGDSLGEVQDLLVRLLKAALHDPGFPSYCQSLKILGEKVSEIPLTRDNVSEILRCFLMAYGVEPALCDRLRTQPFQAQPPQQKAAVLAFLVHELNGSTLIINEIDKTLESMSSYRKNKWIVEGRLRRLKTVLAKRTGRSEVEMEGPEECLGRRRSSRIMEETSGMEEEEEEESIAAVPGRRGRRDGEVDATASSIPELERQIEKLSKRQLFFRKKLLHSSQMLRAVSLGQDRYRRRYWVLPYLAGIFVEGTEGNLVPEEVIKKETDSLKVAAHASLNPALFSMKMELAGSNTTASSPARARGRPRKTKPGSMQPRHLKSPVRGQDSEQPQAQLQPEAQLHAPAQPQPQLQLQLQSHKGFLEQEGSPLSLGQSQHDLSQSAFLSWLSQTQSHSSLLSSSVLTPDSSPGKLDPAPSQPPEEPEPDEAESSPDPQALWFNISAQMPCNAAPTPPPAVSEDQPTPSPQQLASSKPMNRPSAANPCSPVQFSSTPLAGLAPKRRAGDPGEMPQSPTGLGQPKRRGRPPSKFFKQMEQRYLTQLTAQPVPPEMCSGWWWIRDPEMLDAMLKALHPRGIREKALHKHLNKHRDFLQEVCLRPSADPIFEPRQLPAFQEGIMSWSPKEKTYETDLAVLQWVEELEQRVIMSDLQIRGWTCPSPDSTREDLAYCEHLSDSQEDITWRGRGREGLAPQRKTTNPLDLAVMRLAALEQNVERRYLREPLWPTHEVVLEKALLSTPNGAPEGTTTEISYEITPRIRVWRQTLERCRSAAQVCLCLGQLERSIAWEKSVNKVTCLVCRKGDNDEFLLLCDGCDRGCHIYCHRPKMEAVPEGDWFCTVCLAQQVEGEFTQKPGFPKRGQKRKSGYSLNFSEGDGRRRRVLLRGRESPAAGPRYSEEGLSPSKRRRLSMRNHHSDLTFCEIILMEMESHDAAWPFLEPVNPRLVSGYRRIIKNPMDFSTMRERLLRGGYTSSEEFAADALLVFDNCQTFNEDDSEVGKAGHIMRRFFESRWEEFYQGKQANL

[19] = molecular target: Bromodomain-containing protein 4 (Homo sapiens, UniProt O60885); test: Inhibition of FAM-labeled ZBA248 binding to recombinant human N-terminal His6-tagged BRD4 bromodomain 1 (44 to 168 residues) expressed in Rosetta2 DE3 cells after 30 mins by Flourescence polarization assay; format: biochemical
[20] = AUC (0 to t) in SCID mouse at 25 mg/kg, po by LC/MS method; format: ADME, organism-based; conditions: in vivo
In short: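 Mouse plasma samples were stored at −80 °C. Drug levels were quantified by a validated LC–MS/MS method, and pharmacokinetic parameters were calculated by noncompartmental analysis.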

Mus musculus [21] = test: Toxicity in SCID mouse implanted with human MV4-11 cells at 50 mg/kg, po qd measured 2 to 3 times weekly during treatment and once weekly post dose; format: organism-based; conditions: in vivo; in short: as §1
[22] = Oral bioavailability in Sprague-Dawley rat at 25 mg/kg by LC/MS method; format: ADME, organism-based; conditions: in vivo
[23] = molecular target: Nucleosome-remodeling factor subunit BPTF (Homo sapiens, UniProt Q12830); test: Binding affinity to human partial length FALZ (S2791 to H2911 residues) expressed in bacterial expression system by BROMOscan assay
[24] = molecular target: Bromodomain testis-specific protein (Homo sapiens, UniProt Q58F21); test: Binding affinity to human partial length BRDT bromodomain 1 isoform b (N21 to E137 residues) expressed in bacterial expression system by BROMOscan assay
MV4-11 [25] = test: Inhibition of BET bromodomain in human MV4-11 cells assessed as upregulation of p21 protein level after 24 hrs by Western blot method; format: cell-based; in short: as §3
[26] = Cmax in SCID mouse at 25 mg/kg, po by LC/MS method; format: ADME, organism-based; parameters: dose 25 mg/kg, route oral; conditions: in vivo
[27] = molecular target: T1, Bromodomain-containing protein 2; test: Binding affinity to human partial length BRD2 bromodomain 1/2 isoform 1 (K71 to D455 residues) by BROMOscan assay
HBL-100 = test: Cytotoxicity against human HBL100 cells assessed as cell growth inhibition after 4 days by WST-8 assay; format: functional, cell-based; conditions: HBL-100, 96 h
In short: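 Breast cancer cells were seeded at 3,000 cells/well, treated with serially diluted compound in medium and cultured for 4 days. Growth was read by WST-8 (10% v/v final, 1–3 h) at 450 nm. Readings were normalized to DMSO-treated cells, and IC50 was obtained by nonlinear regression.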

[28] = molecular target: ATPase family AAA domain-containing protein 2 (Homo sapiens, UniProt Q6PL18); test: Binding affinity to human partial length ATAD2A (Q981 to R1108 residues) expressed in bacterial expression system by BROMOscan assay
[29] = molecular target: Bromodomain and WD repeat-containing protein 1 (Homo sapiens, UniProt Q9NSI6); test: Binding affinity to human partial length WDR9 bromodomain 2 (A1310 to E1430 residues) expressed in bacterial expression system by BROMOscan assay

T1 sequence (P25440 whole entry, the tested form may be a part, canonical isoform): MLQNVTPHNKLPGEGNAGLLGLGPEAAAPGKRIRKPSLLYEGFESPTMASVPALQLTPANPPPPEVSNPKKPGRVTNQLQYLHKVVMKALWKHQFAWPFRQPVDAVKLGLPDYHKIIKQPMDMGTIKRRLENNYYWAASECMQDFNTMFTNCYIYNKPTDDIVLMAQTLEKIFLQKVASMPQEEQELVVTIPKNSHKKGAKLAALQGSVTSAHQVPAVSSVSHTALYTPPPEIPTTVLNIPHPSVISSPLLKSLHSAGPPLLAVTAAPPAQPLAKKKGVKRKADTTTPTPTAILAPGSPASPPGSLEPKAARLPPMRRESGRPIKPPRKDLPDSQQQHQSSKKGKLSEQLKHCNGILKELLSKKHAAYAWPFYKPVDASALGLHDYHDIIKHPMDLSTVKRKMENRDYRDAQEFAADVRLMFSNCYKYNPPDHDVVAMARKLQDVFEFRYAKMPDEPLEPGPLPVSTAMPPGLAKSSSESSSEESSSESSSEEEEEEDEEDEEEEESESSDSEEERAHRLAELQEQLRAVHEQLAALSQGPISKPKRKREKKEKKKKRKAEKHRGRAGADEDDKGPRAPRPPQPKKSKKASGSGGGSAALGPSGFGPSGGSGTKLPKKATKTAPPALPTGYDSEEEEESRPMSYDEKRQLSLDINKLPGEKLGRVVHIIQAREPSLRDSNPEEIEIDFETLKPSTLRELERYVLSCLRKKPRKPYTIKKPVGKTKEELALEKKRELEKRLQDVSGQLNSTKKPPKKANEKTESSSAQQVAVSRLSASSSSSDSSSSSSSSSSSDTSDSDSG

COc1cc2c(cc1-c1c(C)noc1C)[nH]c1nc(C)nc(-c3ccnc4ccccc34)c12
Kd [1]: 0.0009 µM
Kd [2]: 0.00073 µM
Activity (Mus musculus [3]): Non-Toxic
half-life [4]: 1.6 h
Kd (CREB-binding protein): 0.52 µM
half-life [5]: 2.9 h
inhibition (MV4-11 [6]): Dose-dependent effect
solubility [7]: Soluble
Cmax [8]: 7330 ng/mL
t1/2 [9]: > 1 h
AUC(0-t) [10]: 6340 ng·h/mL
t1/2 [11]: > 1 h
inhibition in vivo at 50 mg/kg (MV4-11 [12]): > 80%
Vdss (Mus musculus [13]): 2.75 L/kg
CL (Mus musculus [14]): 22.7 mL/min/kg
Kd [15]: > 4 µM
Activity (MV4-11 [16]): Dose-dependent effect
Kd [17]: > 4 µM
Kd [18]: > 4 µM
IC50 [19]: 0.0282 µM
Ki [19]: 0.0082 µM
AUC(0-t) [20]: 9140 ng·h/mL
Activity (Mus musculus [21]): Non-Toxic
bioavailability [22]: 93%
Kd [23]: > 4 µM
Kd [24]: 0.015 µM
inhibition (MV4-11 [25]): Dose-dependent effect
Cmax [26]: 983 ng/mL
Kd [27]: 0.0011 µM
IC50 (HBL-100): > 2 µM
Kd [28]: > 4 µM
Kd [29]: > 4 µM
